Experimental data taken from ChEMBL document CHEMBL4382192, “Discovery of a potent dual ALK and EGFR T790M inhibitor” (Eur J Med Chem, 2017).

Experiments:
[1] = tested on: Tyrosine-protein kinase ABL1 (Homo sapiens), P00519 [Q252H]; assay: Binding affinity to human non-phosphorylated ABL1 Q252H mutant (S229 to K512 residues) expressed in mammalian expression system assessed as residual binding level at 1 uM by Kinomescan method relative to control
Outline: (§1)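 Kinome-wide selectivity panel run by the KINOMEscan method, with the test compound at a single concentration of 1 μM. Wild-type and mutant kinases were profiled in the same screen.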

[2] = tested on: Tyrosine-protein kinase ABL1 (Homo sapiens), P00519 [T315I]; assay: Binding affinity to human phosphorylated ABL1 T315I mutant (S229 to K512 residues) expressed in mammalian expression system assessed as residual binding level at 1 uM by Kinomescan method relative to control; outline: as §1
[3] = biological target: Aurora kinase B (Homo sapiens) (UniProt Q96GD4); assay: Binding affinity to wild-type human partial length AURKB (D25 to A303 residues) expressed in mammalian expression system assessed as residual binding level at 1 uM by Kinomescan method relative to control
Aurora kinase B (Homo sapiens), sequence (Q96GD4 whole entry, the tested form may be a part): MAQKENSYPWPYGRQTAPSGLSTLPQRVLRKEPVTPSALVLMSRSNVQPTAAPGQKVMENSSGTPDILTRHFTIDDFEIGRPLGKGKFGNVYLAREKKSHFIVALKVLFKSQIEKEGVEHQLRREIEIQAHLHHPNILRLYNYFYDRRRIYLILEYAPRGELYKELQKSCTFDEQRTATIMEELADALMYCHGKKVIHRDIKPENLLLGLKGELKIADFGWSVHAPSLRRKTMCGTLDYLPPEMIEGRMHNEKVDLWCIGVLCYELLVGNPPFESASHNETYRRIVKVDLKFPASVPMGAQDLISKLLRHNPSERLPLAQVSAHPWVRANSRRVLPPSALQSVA

[4] = biological target: Mitotic checkpoint serine/threonine-protein kinase BUB1 (Homo sapiens) (UniProt O43683); assay: Binding affinity to wild-type human partial length BUB1 (Q724 to K1085 residues) expressed in mammalian expression system assessed as residual binding level at 1 uM by Kinomescan method relative to control
Mitotic checkpoint serine/threonine-protein kinase BUB1 (Homo sapiens), sequence (O43683 whole entry, looked up, the tested form may be a part): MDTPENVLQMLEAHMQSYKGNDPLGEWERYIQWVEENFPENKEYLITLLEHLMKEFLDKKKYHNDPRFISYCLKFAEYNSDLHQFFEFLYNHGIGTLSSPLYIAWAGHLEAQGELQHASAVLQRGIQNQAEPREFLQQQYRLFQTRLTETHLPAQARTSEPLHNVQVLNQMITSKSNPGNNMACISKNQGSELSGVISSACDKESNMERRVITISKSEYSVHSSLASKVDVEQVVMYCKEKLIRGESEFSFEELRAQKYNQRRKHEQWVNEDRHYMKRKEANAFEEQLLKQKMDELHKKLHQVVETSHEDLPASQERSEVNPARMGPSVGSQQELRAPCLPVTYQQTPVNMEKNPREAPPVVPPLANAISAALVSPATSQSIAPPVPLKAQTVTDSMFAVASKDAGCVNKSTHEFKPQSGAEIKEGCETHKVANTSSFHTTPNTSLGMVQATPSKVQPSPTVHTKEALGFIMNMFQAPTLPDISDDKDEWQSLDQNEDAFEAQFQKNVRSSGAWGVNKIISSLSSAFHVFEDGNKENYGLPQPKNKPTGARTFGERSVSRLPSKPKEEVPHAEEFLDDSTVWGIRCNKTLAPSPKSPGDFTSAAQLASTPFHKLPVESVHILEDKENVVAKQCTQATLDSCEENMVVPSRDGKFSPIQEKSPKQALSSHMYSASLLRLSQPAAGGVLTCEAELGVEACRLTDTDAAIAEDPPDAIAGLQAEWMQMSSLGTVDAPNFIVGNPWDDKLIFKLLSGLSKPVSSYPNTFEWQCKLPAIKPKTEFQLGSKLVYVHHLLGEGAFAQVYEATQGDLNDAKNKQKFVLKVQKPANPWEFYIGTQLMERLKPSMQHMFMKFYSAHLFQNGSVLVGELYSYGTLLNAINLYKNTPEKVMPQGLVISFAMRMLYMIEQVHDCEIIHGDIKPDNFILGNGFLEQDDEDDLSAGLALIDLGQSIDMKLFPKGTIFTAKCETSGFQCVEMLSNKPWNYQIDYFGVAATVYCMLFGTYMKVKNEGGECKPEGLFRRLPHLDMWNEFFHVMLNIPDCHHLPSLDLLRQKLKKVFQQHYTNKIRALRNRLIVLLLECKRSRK

[5] = biological target: Serine/threonine-protein kinase DCLK3 (Homo sapiens) (UniProt Q9C098); assay: Binding affinity to wild-type human partial length DCAMKL3 (E140 to V628 residues) expressed in bacterial expression system assessed as residual binding level at 1 uM by Kinomescan method relative to control
[6] = biological target: Eukaryotic translation initiation factor 2-alpha kinase 1 (Homo sapiens) (UniProt Q9BQI3); assay: Binding affinity to wild-type human partial length EIF2AK1 (Q147 to E603 residues) expressed in mammalian expression system assessed as residual binding level at 1 uM by Kinomescan method relative to control
[7] = biological target: Ephrin type-B receptor 2 (Homo sapiens) (UniProt P29323); assay: Binding affinity to wild-type human partial length EPHB2 (I597 to L902 residues) expressed in bacterial expression system assessed as residual binding level at 1 uM by Kinomescan method relative to control
Ephrin type-B receptor 2 (Homo sapiens), sequence (P29323 whole entry, the tested form may be a part): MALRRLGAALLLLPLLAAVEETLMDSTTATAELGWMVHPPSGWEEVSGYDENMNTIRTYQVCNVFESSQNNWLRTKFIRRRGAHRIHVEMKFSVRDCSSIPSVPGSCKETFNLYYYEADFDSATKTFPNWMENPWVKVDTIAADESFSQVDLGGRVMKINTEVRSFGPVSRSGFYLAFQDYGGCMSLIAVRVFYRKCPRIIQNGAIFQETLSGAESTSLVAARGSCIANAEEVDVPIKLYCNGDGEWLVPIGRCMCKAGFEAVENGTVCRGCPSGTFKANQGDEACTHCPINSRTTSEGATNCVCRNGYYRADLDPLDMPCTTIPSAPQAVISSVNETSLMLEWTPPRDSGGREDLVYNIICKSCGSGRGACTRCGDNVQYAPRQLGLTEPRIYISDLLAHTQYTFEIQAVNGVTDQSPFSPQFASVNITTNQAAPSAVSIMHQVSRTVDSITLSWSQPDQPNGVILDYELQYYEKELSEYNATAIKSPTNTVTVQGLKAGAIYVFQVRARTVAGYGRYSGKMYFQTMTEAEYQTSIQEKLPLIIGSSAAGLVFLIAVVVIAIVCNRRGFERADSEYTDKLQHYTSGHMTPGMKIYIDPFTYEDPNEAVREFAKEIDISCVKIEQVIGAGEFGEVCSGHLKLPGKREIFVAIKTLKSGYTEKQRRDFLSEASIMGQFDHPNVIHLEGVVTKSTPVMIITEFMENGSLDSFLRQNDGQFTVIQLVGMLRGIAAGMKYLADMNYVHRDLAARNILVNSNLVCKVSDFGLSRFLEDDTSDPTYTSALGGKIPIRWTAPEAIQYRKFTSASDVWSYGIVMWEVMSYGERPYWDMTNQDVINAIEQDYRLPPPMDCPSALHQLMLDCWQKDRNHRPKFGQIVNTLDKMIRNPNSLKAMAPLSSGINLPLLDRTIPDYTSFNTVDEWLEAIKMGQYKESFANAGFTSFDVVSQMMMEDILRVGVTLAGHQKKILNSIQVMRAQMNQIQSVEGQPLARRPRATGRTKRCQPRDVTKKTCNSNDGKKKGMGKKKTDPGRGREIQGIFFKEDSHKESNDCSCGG

[8] = biological target: Vascular endothelial growth factor receptor 3 (Homo sapiens) (UniProt P35916); assay: Binding affinity to wild-type human partial length FLT4 (E821 to E1196 residues) expressed in bacterial expression system assessed as residual binding level at 1 uM by Kinomescan method relative to control
[9] = biological target: Beta-adrenergic receptor kinase 1 (Homo sapiens) (UniProt P25098); assay: Binding affinity to wild-type human full length GRK2 (M1 to L689 residues) expressed in mammalian expression system assessed as residual binding level at 1 uM by Kinomescan method relative to control
Beta-adrenergic receptor kinase 1 (Homo sapiens), sequence (P25098 whole entry, the tested form may be a part): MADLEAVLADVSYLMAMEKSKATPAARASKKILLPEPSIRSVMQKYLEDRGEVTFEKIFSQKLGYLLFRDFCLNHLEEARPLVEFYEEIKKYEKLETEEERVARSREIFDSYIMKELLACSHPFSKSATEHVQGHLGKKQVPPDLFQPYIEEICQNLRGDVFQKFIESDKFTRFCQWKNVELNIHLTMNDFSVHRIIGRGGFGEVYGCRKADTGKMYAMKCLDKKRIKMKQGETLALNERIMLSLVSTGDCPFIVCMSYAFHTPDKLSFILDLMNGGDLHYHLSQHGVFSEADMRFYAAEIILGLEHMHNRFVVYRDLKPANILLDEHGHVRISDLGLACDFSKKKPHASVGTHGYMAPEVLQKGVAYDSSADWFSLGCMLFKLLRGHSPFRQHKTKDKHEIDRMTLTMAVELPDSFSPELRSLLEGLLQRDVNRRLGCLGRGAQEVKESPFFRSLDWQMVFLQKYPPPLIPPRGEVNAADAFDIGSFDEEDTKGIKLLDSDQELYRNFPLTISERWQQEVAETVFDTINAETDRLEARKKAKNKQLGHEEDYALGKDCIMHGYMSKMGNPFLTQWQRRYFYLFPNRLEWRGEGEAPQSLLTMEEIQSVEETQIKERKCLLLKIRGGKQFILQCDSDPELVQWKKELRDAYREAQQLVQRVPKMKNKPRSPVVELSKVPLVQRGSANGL
Outline: (§2)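 Single-point kinome-wide KINOMEscan binding panel, test compound at 1 μM, run by the provider's standard protocol.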

[10] = biological target: Serine/threonine-protein kinase haspin (Homo sapiens) (UniProt Q8TF76); assay: Binding affinity to wild-type human partial length HASPIN (I452 to K798 residues) expressed in mammalian expression system assessed as residual binding level at 1 uM by Kinomescan method relative to control
[11] = biological target: Interleukin-1 receptor-associated kinase 1 (Homo sapiens) (UniProt P51617); assay: Binding affinity to wild-type human partial length IRAK1 (R194 to S712 residues) expressed in mammalian expression system assessed as residual binding level at 1 uM by Kinomescan method relative to control
[12] = biological target: Mitogen-activated protein kinase 10 (Homo sapiens) (UniProt P53779); assay: Binding affinity to wild-type human partial length JNK3 (V28 to Q422 residues) expressed in mammalian expression system assessed as residual binding level at 1 uM by Kinomescan method relative to control
[13] = biological target: Serine/threonine-protein kinase MAK (Homo sapiens) (UniProt P20794); assay: Binding affinity to wild-type human partial length MAK (M1 to P314 residues) expressed in bacterial expression system assessed as residual binding level at 1 uM by Kinomescan method relative to control
[14] = biological target: Macrophage-stimulating protein receptor (Homo sapiens) (UniProt Q04912); assay: Binding affinity to wild-type human partial length MST1R (I1057 to L1363 residues) expressed in bacterial expression system assessed as residual binding level at 1 uM by Kinomescan method relative to control
[15] = biological target: Platelet-derived growth factor receptor beta (Homo sapiens) (UniProt P09619); assay: Binding affinity to wild-type human partial length PDGFRB (V582 to Y1009 residues) expressed in bacterial expression system assessed as residual binding level at 1 uM by Kinomescan method relative to control
[16] = biological target: Phosphatidylinositol 4-kinase beta (Homo sapiens) (UniProt Q9UBF8); assay: Binding affinity to wild-type human full length PIK4CB (M1 to M828 residues) expressed in mammalian expression system assessed as residual binding level at 1 uM by Kinomescan method relative to control; outline: as §2
[17] = biological target: cAMP-dependent protein kinase catalytic subunit alpha (Homo sapiens) (UniProt P17612); assay: Binding affinity to wild-type human partial length PKAC-alpha (G10 to F351 residues) expressed in bacterial expression system assessed as residual binding level at 1 uM by Kinomescan method relative to control
[18] = biological target: Proto-oncogene tyrosine-protein kinase receptor Ret (Homo sapiens) (UniProt P07949); assay: Binding affinity to wild-type human partial length RET (E713 to D1014 residues) expressed in bacterial expression system assessed as residual binding level at 1 uM by Kinomescan method relative to control
[19] = biological target: Proto-oncogene tyrosine-protein kinase ROS (Homo sapiens) (UniProt P08922); assay: Binding affinity to wild-type human partial length ROS1 (A1921 to N2240 residues) expressed in bacterial expression system assessed as residual binding level at 1 uM by Kinomescan method relative to control
[20] = biological target: Serine/threonine-protein kinase tousled-like 1 (Homo sapiens) (UniProt Q9UKI8); assay: Binding affinity to wild-type human partial length TLK1 (K447 to A754 residues) expressed in bacterial expression system assessed as residual binding level at 1 uM by Kinomescan method relative to control
Serine/threonine-protein kinase tousled-like 1 (Homo sapiens), sequence (Q9UKI8 whole entry, the tested form may be a part): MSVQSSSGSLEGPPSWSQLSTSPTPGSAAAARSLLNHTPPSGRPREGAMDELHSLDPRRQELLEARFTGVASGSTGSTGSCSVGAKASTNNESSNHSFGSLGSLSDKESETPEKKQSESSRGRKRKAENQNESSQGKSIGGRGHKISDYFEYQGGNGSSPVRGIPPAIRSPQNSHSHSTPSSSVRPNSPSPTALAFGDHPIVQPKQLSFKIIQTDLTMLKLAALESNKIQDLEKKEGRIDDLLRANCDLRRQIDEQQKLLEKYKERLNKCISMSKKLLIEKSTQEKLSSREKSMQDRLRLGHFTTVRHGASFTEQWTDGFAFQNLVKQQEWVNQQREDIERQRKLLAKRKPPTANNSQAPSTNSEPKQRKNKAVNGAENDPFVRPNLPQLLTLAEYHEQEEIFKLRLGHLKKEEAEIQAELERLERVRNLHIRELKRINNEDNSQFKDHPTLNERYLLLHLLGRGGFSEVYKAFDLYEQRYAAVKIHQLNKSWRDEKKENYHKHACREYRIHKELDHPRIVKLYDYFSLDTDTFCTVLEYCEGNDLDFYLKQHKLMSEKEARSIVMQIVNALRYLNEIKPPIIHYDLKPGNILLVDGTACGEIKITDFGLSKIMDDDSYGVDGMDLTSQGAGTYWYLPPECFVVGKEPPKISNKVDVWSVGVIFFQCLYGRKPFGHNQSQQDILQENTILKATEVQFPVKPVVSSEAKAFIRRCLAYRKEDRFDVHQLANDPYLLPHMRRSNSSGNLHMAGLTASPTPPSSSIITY

[21] = biological target: TRAF2 and NCK-interacting protein kinase (Homo sapiens) (UniProt Q9UKE5); assay: Binding affinity to wild-type human partial length TNIK (D4 to K311 residues) expressed in bacterial expression system assessed as residual binding level at 1 uM by Kinomescan method relative to control
[22] = biological target: Serine/threonine-protein kinase VRK2 (Homo sapiens) (UniProt Q86Y07); assay: Binding affinity to wild-type human partial length VRK2 (M1 to T336 residues) expressed in mammalian expression system assessed as residual binding level at 1 uM by Kinomescan method relative to control
Serine/threonine-protein kinase VRK2 (Homo sapiens), sequence (Q86Y07 whole entry, the tested form may be a part): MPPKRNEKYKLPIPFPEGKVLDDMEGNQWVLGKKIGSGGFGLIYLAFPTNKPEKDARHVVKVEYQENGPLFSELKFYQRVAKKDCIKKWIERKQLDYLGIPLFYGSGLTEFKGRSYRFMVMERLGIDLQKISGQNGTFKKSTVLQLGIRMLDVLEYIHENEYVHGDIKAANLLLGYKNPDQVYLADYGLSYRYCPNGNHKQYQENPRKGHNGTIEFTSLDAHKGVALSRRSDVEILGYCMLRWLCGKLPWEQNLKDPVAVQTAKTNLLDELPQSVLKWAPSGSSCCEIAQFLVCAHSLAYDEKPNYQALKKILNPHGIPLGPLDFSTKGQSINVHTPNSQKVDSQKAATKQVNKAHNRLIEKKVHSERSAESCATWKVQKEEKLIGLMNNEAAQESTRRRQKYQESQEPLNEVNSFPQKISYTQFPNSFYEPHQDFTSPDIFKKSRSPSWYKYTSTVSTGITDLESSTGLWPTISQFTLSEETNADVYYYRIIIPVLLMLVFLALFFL

[23] = biological target: CYP3A4 (Homo sapiens, UniProt P08684); assay: Residual activity of CYP3A4 in human liver microsomes at 10 uM using midazolam 1-hydroxylase as substrate preincubated for 5 mins followed by NADPH addition measured after 15 mins by LC/MS/MS analysis relative to control; settings: probe midazolam (1-hydroxylation)
CYP3A4, sequence (P08684 whole entry): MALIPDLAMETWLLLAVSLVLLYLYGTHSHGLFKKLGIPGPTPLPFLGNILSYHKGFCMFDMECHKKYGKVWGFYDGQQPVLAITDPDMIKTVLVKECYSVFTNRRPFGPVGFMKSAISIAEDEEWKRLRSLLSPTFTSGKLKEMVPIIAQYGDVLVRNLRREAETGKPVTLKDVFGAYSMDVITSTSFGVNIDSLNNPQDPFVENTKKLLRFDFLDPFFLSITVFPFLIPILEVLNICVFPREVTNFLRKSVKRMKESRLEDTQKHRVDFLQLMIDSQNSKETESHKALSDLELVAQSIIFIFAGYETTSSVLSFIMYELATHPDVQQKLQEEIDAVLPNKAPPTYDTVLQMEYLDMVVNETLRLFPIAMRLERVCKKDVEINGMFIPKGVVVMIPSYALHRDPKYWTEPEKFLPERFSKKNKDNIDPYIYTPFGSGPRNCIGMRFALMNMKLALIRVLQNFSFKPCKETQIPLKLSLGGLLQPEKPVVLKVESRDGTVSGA

Q: For `C=CC(=O)Nc1cc(Nc2ncc(Cl)c(Nc3ccccc3S(=O)(=O)C(C)C)n2)c(OC)cc1N(C)CCN(C)C`, which Activity [1] is on record?
A: 1.9%

Q: And the Activity [2]?
A: 0.35%

Q: And the Activity [3]?
A: 39%

Q: And the Activity [4]?
A: 87%

Q: What about the Activity [5] of the same compound?
A: 30%

Q: What about the Activity [6] of the same compound?
A: 72%

Q: What about the Activity [7] of the same compound?
A: 61%

Q: What about the Activity [8] of the same compound?
A: 36%

Q: What about the Activity [9] of the same compound?
A: 100%

Q: And the Activity [10]?
A: 100%

Q: And the Activity [11]?
A: 21%

Q: What about the Activity [12] of the same compound?
A: 82%

Q: What about the Activity [13] of the same compound?
A: 100%

Q: What about the Activity [14] of the same compound?
A: 100%

Q: What about the Activity [15] of the same compound?
A: 43%

Q: What about the Activity [16] of the same compound?
A: 69%

Q: What about the Activity [17] of the same compound?
A: 100%

Q: What about the Activity [18] of the same compound?
A: 13%

Q: And the Activity [19]?
A: 0%

Q: And the Activity [20]?
A: 68%

Q: What about the Activity [21] of the same compound?
A: 61%

Q: What about the Activity [22] of the same compound?
A: 98%

Q: And the Activity at […], 10 µM [23]?
A: 44%
